Test results from ChEMBL document CHEMBL3739279, “Fluorinated betulinic acid derivatives and evaluation of their anti-HIV activity” (Bioorg Med Chem Lett, 2016).

What was measured:
[1] = Cytotoxicity against human MT4 cells by cell-titer Glo assay; type: cell-based
Method in brief: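 MT4 cells cultured in parallel with antiviral cultures; viability read by luminescent ATP quantitation (CellTiter-Glo). CC50 = concentration reducing viability by 50%.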

[2] = tested on: Human immunodeficiency virus 1; experiment: Antiviral activity against HIV-1 NL4-3 infected in MT4 cells assessed inhibition of viral replication measured on day 4 postinfection by ELISA; type: functional, organism-based; settings: Human immunodeficiency virus 1, NL4-3, MT4, 96 h
Method in brief: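 MT4 cells infected with HIV-1 NL4-3 at MOI 0.001 in presence of graded compound concentrations; fresh compound-containing medium added 48 h post-infection to sustain growth. Viral replication read on day 4 by p24 ELISA; EC50 = concentration giving 50% inhibition of replication.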

C=C(C)[C@@H]1CC[C@]2(C(=O)OC)CC[C@]3(C)[C@H](CC[C@@H]4[C@@]5(C)C[C@@H](C(F)(F)F)[C@H](OC(=O)CC(C)(C)C(=O)O)C(C)(C)[C@@H]5CC[C@]43C)[C@@H]12
CC50 [1]: > 6 µM | EC50 [2]: > 6 µM

C=C(C)[C@@H]1CC[C@]2(C(=O)O)CC[C@]3(C)[C@H](CC[C@@H]4[C@@]5(C)C[C@@H](F)[C@H](OC(=O)CC(C)(C)C(=O)O)C(C)(C)[C@@H]5CC[C@]43C)[C@@H]12
CC50 [1]: > 17 µM | EC50 [2]: > 17 µM

C=C(C)[C@@H]1CC[C@]2(C(=O)O)CC[C@]3(C)[C@H](CC[C@@H]4[C@@]5(C)CC[C@H](OC(=O)C(F)(F)C(F)(F)C(=O)O)C(C)(C)[C@@H]5CC[C@]43C)[C@@H]12
CC50 [1]: > 6 µM | EC50 [2]: > 6 µM

C=C(CC(F)(F)F)[C@@H]1CC[C@]2(C(=O)O)CC[C@]3(C)[C@H](CC[C@@H]4[C@@]5(C)CC[C@H](OC(=O)CC(C)(C)C(=O)O)C(C)(C)[C@@H]5CC[C@]43C)[C@@H]12
CC50 [1]: > 6 µM | EC50 [2]: 0.097 µM

C=C(C)[C@@H]1CC[C@]2(C(=O)OCCC3CC3)CC[C@]3(C)[C@H](CC[C@@H]4[C@@]5(C)C[C@@H](F)[C@H](OC(=O)CC(C)(C)C(=O)O)C(C)(C)[C@@H]5CC[C@]43C)[C@@H]12
CC50 [1]: > 6 µM | EC50 [2]: 1.1 µM

C=C(C)[C@@H]1CC[C@]2(C(=O)O)CC[C@]3(C)[C@H](CC[C@@H]4[C@@]5(C)CC[C@H](OC(=O)CC(C)(C)C(=O)O)C(C)(C)[C@@H]5CC[C@]43C)[C@@H]12 [BEVIRIMAT]
CC50 [1]: > 17 µM | EC50 [2]: 0.075 µM

C=C(C)[C@@H]1CC[C@]2(C(=O)O)CC[C@]3(C)[C@H](CC[C@@H]4[C@@]5(C)CC[C@H](OC(=O)C(F)(F)C(F)(F)C(F)(F)C(=O)O)C(C)(C)[C@@H]5CC[C@]43C)[C@@H]12
CC50 [1]: > 6 µM | EC50 [2]: > 6 µM

C=C(C)[C@@H]1CC[C@]2(C(=O)OCCc3cccc(C(F)(F)F)c3)CC[C@]3(C)[C@H](CC[C@@H]4[C@@]5(C)CC[C@H](OC(=O)CC(C)(C)C(=O)O)C(C)(C)[C@@H]5CC[C@]43C)[C@@H]12
CC50 [1]: > 5 µM | EC50 [2]: 3 µM

C=C(C)[C@@H]1CC[C@]2(C(=O)OC)CC[C@]3(C)[C@H](CC[C@@H]4[C@@]5(C)C[C@@H](F)[C@H](OC(=O)CC(C)(C)C(=O)O)C(C)(C)[C@@H]5CC[C@]43C)[C@@H]12
CC50 [1]: > 16 µM | EC50 [2]: > 16 µM

C=C(C)[C@@H]1CC[C@]2(C(=O)OCC3CCC(F)(F)CC3)CC[C@]3(C)[C@H](CC[C@@H]4[C@@]5(C)CC[C@H](OC(=O)CC(C)(C)C(=O)O)C(C)(C)[C@@H]5CC[C@]43C)[C@@H]12
CC50 [1]: > 6 µM | EC50 [2]: 0.31 µM
